How the values were obtained:
[1] = Ionization constant, pKa of the compound; format: physicochemical
Procedure, shortened: (§1)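 Potentiometric titration of about 1 mM aqueous compound, ionic strength 0.15 M KCl. Solution acidified to pH 1.8 with 0.5 N HCl, then titrated with standardized 0.5 N KOH to pH 12.2 at 25 °C under argon. pKa taken as mean of four titrations.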

[2] = Displacement of [3H]muscimol from GABAA receptor in Sprague-Dawley rat brain synaptic membranes after 60 mins by Topcount scintillation counting method
Procedure, shortened: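 Synaptic membranes from male SPRD rat cortex and central hemispheres, washed four times (50 mM Tris-HCl pH 7.4, 48,000g, 4 °C). Membranes (70–80 µg protein) incubated with [3H]muscimol (5 nM final) and graded compound concentrations, 60 min, 0 °C. GF/C filtration, scintillation counting. Non-specific binding with 1.0 mM GABA. Triplicates, ≥3 experiments. IC50 converted to Ki (modified Cheng–Prusoff); mean pKi ± SEM.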

[3] = Ionization constant, pKa of the compound in methanol by diode array detection method; format: physicochemical
[4] = Ionization constant, pKa of the compound in KCl at pH 1.8 by potentiometric titration method; format: physicochemical; procedure, shortened: as §1

Row | pKi [2] | SMILES | pKa [1] | Ki [2] [µM] | pKa [3] | pKa [4]
1 |  | On1cc(C2CCNCC2)cn1 | 5.4 | 10 |  | 
2 |  | Oc1cc(C2CCNCC2)[nH]n1 |  | > 100 | 6.7 | 
3 |  | Cn1nc(O)c(CCN)n1 |  | > 100 |  | 5.92
4 |  | Oc1nn(C2CCNCC2)nc1CCC(c1ccccc1)c1ccccc1 |  | > 100 |  | 
5 | 5.49 | Oc1nn(C2CCNCC2)nc1Cc1ccc2ccccc2c1 |  | 3.3 |  | 
6 | 5.62 | Oc1nnn(C2CCNCC2)c1Cc1ccc2ccccc2c1 |  | 2.4 |  | 
7 |  | Oc1cnn(C2CCNCC2)n1 |  | > 100 |  | 6.36
8 | 5.8 | Oc1nnn(C2CCNCC2)c1CCC(c1ccccc1)c1ccccc1 |  | 1.6 |  | 

Row | SMILES | pKi [2] | pKa [1] | Ki [2] [µM] | pKa [3] | pKa [4]
9 | NCCc1nsnc1O | 4.13 |  | 75 |  | 4.54
10 | Oc1cn(C2CCNCC2)nn1 | 4.26 |  | 55 |  | 6.51

Reference: ChEMBL document CHEMBL4265929, “4-Hydroxy-1,2,3-triazole moiety as bioisostere of the carboxylic acid function: a novel scaffold to probe the orthosteric γ-aminobutyric acid receptor binding site” (Eur J Med Chem, 2018)
